Source: PubChem (several laboratories)
CHO parental Ca – ATP-evoked calcium signal inhibitors, parental CHO, primary screen, counter-screen for OX1R antagonist project, cell-based, fluorescence, Fluo-8 calcium dye; parental CHO-K1, ATP-induced calcium, Fluo-8 fluorescence; inhibition, % at 5.6 µM; hit rate 0.63% among 330,000; AID 463079, 2010;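 active = inhibition above that plate's mean sample inhibition plus 3 SD, cut at about 26% in these data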
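Assay system: parental CHO cells; Read-out basis: percent inhibition of ATP-evoked calcium rise, normalized to controls; Benchmarks: ATP and no-ATP DMSO wells; Compound dosing: single nominal dose of 5.6 µM per compound; Signal: Fluo-8 calcium dye fluorescence; Also added: ATP as calcium-mobilizing challenge; Repeats: singlicate.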
OX1R antag-1 – antagonists of human orexin 1 receptor (OX1R). OX1R-expressing cells, FRET antagonist read-out. inhibition, % at 6.6 µM. hit rate 1.8% among 330,000; in the data active = inhibition mostly above about 38%, no sharp cut-off; inactive = mostly below about 40%
OX1R antag-2 – OX1R (HCRTR1) antagonists, primary screen, fluorescence, CHO/OX1R cells, Fluo-8 calcium, orexin A; Orexin/Hypocretin receptor type 1 (Homo sapiens), O43613; Fluo-8 calcium fluorescence; inhibition, % at 5 µM; hit rate 0.43% among 330,000;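 active = inhibition above its plate's threshold, mean inhibition of all tested compounds on the plate plus 3 SD, cut at about 37% in these data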
GPR7 antagonist – GPR7 receptor antagonists, primary screen, cell-based, fluorescence, single concentration; Neuropeptides B/W receptor type 1 (Homo sapiens), P48145; GPR7-expressing cells, fluorescence antagonist assay; inhibition, % at 4.4 µM; hit rate 1.1% among 290,000; in the data active = inhibition above about 16%, passing the limit was not always enough;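 note: cells stimulated with the agonist NPW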
Target sequence (P48145 whole entry, looked up): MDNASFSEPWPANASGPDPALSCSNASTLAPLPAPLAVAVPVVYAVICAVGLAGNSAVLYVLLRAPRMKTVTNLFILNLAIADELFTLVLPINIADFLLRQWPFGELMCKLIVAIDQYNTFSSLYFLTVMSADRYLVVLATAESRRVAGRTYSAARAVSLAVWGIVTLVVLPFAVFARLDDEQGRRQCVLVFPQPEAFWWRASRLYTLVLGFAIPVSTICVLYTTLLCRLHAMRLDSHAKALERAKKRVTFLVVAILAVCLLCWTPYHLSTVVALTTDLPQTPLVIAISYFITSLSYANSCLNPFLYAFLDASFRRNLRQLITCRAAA
PGE2 EP2 inh – human EP2 receptor antagonists, primary screen, TR-FRET cAMP, C6 glioma cells; Prostaglandin E2 receptor EP2 subtype (Homo sapiens), P43116; AID 1422, 2008; hit rate 0.52% among 260,000; inhibition, % at 25 µM; C6 glioma cells expressing human EP2; cells stimulated with saturating PGE2;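 active = percent inhibition above 40 after rounding to a whole number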;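 note: rat C6 glioma host cells with rolipram phosphodiesterase inhibitor present; the protocol text gives 20 µM as final concentration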
Target sequence (P43116 whole entry, looked up): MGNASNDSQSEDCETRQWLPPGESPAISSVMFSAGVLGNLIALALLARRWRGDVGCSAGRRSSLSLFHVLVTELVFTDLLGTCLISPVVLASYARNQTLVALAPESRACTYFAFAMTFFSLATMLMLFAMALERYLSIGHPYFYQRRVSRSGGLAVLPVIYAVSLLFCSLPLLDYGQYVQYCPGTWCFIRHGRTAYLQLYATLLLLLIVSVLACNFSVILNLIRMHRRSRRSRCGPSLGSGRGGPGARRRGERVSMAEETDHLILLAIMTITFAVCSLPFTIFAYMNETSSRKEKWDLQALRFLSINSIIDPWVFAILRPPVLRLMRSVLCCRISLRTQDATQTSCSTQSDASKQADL
EP2 modulator – EP2 receptor modulators, cAMP readout, primary screen, cell-based, HTRF cAMP, PGE2 stimulation; hit rate 0.83% among 260,000; AID 940, 2007; EP2-expressing cells, cAMP HTRF FRET, PGE2 co-stimulation; induction, % at 25 µM; Prostaglandin E2 receptor EP2 subtype (Homo sapiens), P43116;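 active = compounds whose cAMP rise, as percent of the full-agonist control response, exceeds 60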;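 note: rat C6 glioma line stably carrying human EP2 under a CMV promoter; the protocol text gives 20 µM as final concentration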
GPR7 antag cf – GPR7 receptor antagonists, confirmation, cell-based, fluorescence, single concentration; shares compounds with GPR7 antagonist; GPR7-expressing cells, calcium fluorescence antagonist mode; inhibition, % at 4.4 µM; hit rate 52% among 2,400; AID 1952, 2009; in the data active = inhibition above about 24%;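 note: stimulated with the GPR7 agonist NPW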
MCHR1 antagonist – MCHR1 antagonists in cells, counter-screen for GPR7 antagonist project, cell-based, fluorescence, human | hit rate 62% among 2,400 | MCHR1-expressing cells, fluorescence antagonist assay | shares compounds with GPR7 antagonist | inhibition, % at 4.4 µM | AID 2148, 2009; in the data active = inhibition above about 22%
Each line names hits and unclear results; the compound was inactive in the other large screens (follow-up assays come after a bar, where shown). Hits are enriched below; roughly 3.7% of the tested compounds scored in any of these assays.

OC(COc1ccccc1F)CN1CCC(Cc2ccccc2)CC1 (stereo unspecified)	none (no result: PGE2 EP2 inh, EP2 modulator)
Cn1c(=O)c(NCCO)c2c3c(cccc31)C(=O)c1ccccc1-2	CHO parental Ca 96, OX1R antag-2 103, GPR7 antagonist 61 | GPR7 antag cf 60 | MCHR1 antagonist 82
CC(=O)c1ccc(N2CCN(C(=O)c3cc4c(s3)CCCC4)CC2)cc1	GPR7 antagonist 26 | GPR7 antag cf 30 | MCHR1 antagonist 61
CCN(CC(=O)Nc1c(F)cccc1F)C(=O)c1ccc(Cl)c(S(=O)(=O)N2CCCCC2)c1	GPR7 antagonist 35 (no result: PGE2 EP2 inh, EP2 modulator) | GPR7 antag cf inactive | MCHR1 antagonist 49
CC(=NNC(=O)c1cccs1)c1ccc2c(c1)OCCO2	none (no result: GPR7 antagonist, PGE2 EP2 inh, EP2 modulator)
O=C(NCc1ccc(F)cc1)C1CCCN1S(=O)(=O)c1ccccc1C(F)(F)F (stereo unspecified)	none (no result: GPR7 antagonist, PGE2 EP2 inh, EP2 modulator)
COc1ccc([N+](=O)[O-])cc1/C=N/NC(=O)CNC(=O)C(c1ccccc1)c1ccccc1	none
CC(C)CCN1CCN(Cc2cccc3nonc23)CC1CCO (stereo unspecified)	GPR7 antagonist 24.3 | GPR7 antag cf inactive | MCHR1 antagonist inactive
COc1ccc(S(=O)(=O)N2CCN(CC(=O)Nc3cccc(OC)c3)CC2)cc1	GPR7 antagonist 35 (no result: PGE2 EP2 inh, EP2 modulator) | GPR7 antag cf 25 | MCHR1 antagonist inactive
CCCCn1c(N)c(N(CC(C)C)C(=O)c2cccc(S(=O)(=O)N3CCCCCC3)c2)c(=O)[nH]c1=O	GPR7 antagonist 28 (no result: PGE2 EP2 inh, EP2 modulator) | GPR7 antag cf inactive | MCHR1 antagonist inactive
OCC[C@H]1C[C@@H](O)[C@H](O)[C@]2(Cc3ccccc3O2)O1	none (no result: GPR7 antagonist, PGE2 EP2 inh, EP2 modulator)
O=C(CCc1ccccc1Cl)N1CCN(S(=O)(=O)c2ccccc2)CC1	none (no result: GPR7 antagonist, PGE2 EP2 inh, EP2 modulator)
Nc1cnn(C2CCCO2)c(=O)n1 (stereo unspecified)	GPR7 antagonist 24 | GPR7 antag cf inactive | MCHR1 antagonist inactive
CCCCN1CCCC1CNC(=O)c1cc(C#N)c2ccccc2c1OC (stereo unspecified)	none (no result: EP2 modulator)
O=C1c2cccc(OCC(=O)N3CCCc4ccccc43)c2CCN1Cc1ccc(Br)cc1	GPR7 antagonist 31 | GPR7 antag cf 35 | MCHR1 antagonist 58
COc1cc(OC)cc(C(=O)N[C@H](C(=O)OCC(=O)Nc2ccc(F)c(F)c2)C(C)C)c1	GPR7 antagonist 21.3 | GPR7 antag cf 33.7 | MCHR1 antagonist 48.3
CCCC(=O)N1CCN(c2ccc(NC(=O)c3ccc(OC)c(Cl)c3)cc2)CC1	none (no result: CHO parental Ca, OX1R antag-1, OX1R antag-2, GPR7 antagonist)
CC(OC(=O)Cc1ccccc1[N+](=O)[O-])C(=O)Nc1ccc(Cl)cn1 (stereo unspecified)	none (no result: GPR7 antagonist, PGE2 EP2 inh, EP2 modulator)
Cc1cc(-c2ccc(C)c(S(=O)(=O)N3CCN(c4ccccn4)CC3)c2)on1	GPR7 antagonist 28 (no result: PGE2 EP2 inh, EP2 modulator) | GPR7 antag cf 32 | MCHR1 antagonist 62
CN(c1ccccc1)P(=O)(N(C)c1ccccc1)N(C)c1ccccc1	GPR7 antagonist 28 | GPR7 antag cf 34 | MCHR1 antagonist 37
CCCN=C(N)/C(C(=O)OCC)=C(\O)c1ccc(OC)cc1	none
Cc1nc2c(nnn2Cc2c(Cl)cccc2Cl)c(=O)[nH]1	none
O=C(Oc1ccc2c(c1)OCO2)c1ccc(F)cc1Cl	GPR7 antagonist 22 | GPR7 antag cf inactive | MCHR1 antagonist inactive
CCCCn1c(N)c(N(CCOC)C(=O)CCNC(=O)c2ccccc2Cl)c(=O)[nH]c1=O	GPR7 antagonist 26 (no result: PGE2 EP2 inh, EP2 modulator) | GPR7 antag cf inactive | MCHR1 antagonist inactive
CCS(=O)(=O)N1CCN(Cc2nc3sc4c(c3c(=O)[nH]2)CCC(C(C)(C)C)C4)CC1 (stereo unspecified)	none (no result: CHO parental Ca, OX1R antag-1, OX1R antag-2, GPR7 antagonist)
COc1ccccc1C(=O)N(CCC1CCCN1C)c1nc2ccccc2s1 (stereo unspecified)	GPR7 antagonist 24 | GPR7 antag cf 26 | MCHR1 antagonist inactive
CC(C)n1cnc2c(Nc3cccc(F)c3)nc(NCCO)nc21	none (no result: GPR7 antagonist)
COC(=O)COc1ccc(/C=C2\SC(=O)N(CC(=O)Nc3ccccc3F)C2=O)cc1	none (no result: PGE2 EP2 inh, EP2 modulator)
COc1ccc(NC(=O)C(C)Oc2ccc(/C(C)=N\O)cc2)cc1 (stereo unspecified)	GPR7 antagonist 42 (no result: PGE2 EP2 inh) | GPR7 antag cf 43 | MCHR1 antagonist 34
O=C(Nc1ccc2nc3n(c(=O)c2c1)CCCC3)c1ccccc1[N+](=O)[O-]	none
O=C(Nc1ccc(Br)cc1)Nc1ccccc1Cl	GPR7 antagonist 73 | GPR7 antag cf 79 | MCHR1 antagonist 63
COc1cc(C)ccc1Oc1ncnc(N)c1[N+](=O)[O-]	GPR7 antagonist 51 (no result: PGE2 EP2 inh, EP2 modulator) | GPR7 antag cf inactive | MCHR1 antagonist inactive
O=C(NCc1ccco1)c1cc(NS(=O)(=O)c2cccc([N+](=O)[O-])c2)ccc1O	none
CCOC(=O)CNS(=O)(=O)c1cc(-c2nnc(Nc3ccc4c(c3)OCO4)c3ccccc23)ccc1C	CHO parental Ca 56.7, OX1R antag-2 70.8, GPR7 antagonist 35.9 | GPR7 antag cf 46.9 | MCHR1 antagonist 78.3
CN(C)c1ccc(C2CNC(c3ccc(Cl)c([N+](=O)[O-])c3)c3[nH]c4ccccc4c32)cc1 (stereo unspecified)	none
CCn1c(Cc2ccccc2)nnc1SCc1cccc(C(=O)O)c1	none
CCN(CC)CCN1C(=O)/C(=C\c2ccc(Cl)c([N+](=O)[O-])c2)SC1=Nc1ccc(OC)cc1	GPR7 antagonist 46 (no result: PGE2 EP2 inh, EP2 modulator) | GPR7 antag cf 75 | MCHR1 antagonist 60
Cn1nnnc1SCCNCc1cc(Cl)ccc1OCc1ccccc1	GPR7 antagonist 24 | GPR7 antag cf inactive | MCHR1 antagonist 44
CC1CCN(CC(C)OC(=O)c2ccco2)CC1 (stereo unspecified)	none
Cc1c(Cl)cccc1NC(=S)N(Cc1cccs1)C1CCCC1	GPR7 antagonist 23.2 | GPR7 antag cf inactive | MCHR1 antagonist 26.8
COC(=O)Cc1ccc(NC(=S)N2CCN(C)CC2)cc1	GPR7 antagonist 34 | GPR7 antag cf inactive | MCHR1 antagonist inactive
CN1CCC(=C2c3ccccc3C(O)c3ccccc32)CC1 (stereo unspecified)	none
COC(=O)c1ccc(COc2cccc3c2CCN(Cc2ccccc2)C3=O)o1	GPR7 antagonist 29 | GPR7 antag cf 31 | MCHR1 antagonist 57
CC(C)=CCC/C(C)=C/CNC(=O)CC1C[C@H](C(=O)N2CCCCC2)[C@@]2(C)c3[nH]c4ccccc4c3CCN2C1=O (stereo partly specified)	none (no result: GPR7 antagonist, PGE2 EP2 inh, EP2 modulator)
Cc1ccc(-c2noc(=O)n2CC(=O)Nc2ccc(S(=O)(=O)NC3CC3)cc2)cc1	GPR7 antagonist 23 | GPR7 antag cf 47 | MCHR1 antagonist 30
